According to ChEMBL document CHEMBL1165881, “Synthesis and cytotoxicity evaluation of (tetrahydro-beta-carboline)-1,3,5-triazine hybrids as anticancer agents” (Eur J Med Chem, 2010):
pIC50: −log10 of the molar value.

Key:
DU-145 = test: Cytotoxicity against human DU145 cells after 72 hrs by MTT assay; format: functional, cell-based; details: for pIC50: read-out: IC50
Procedure, shortened: (§1)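 Seeded at 5000–10000 cells/well, incubated at 37 °C in CO2 with compounds at a range of concentrations, controls included, in triplicate wells. After 72 h, MTT solution (5 mg/mL) added; absorbance read at 540 nm. % cytotoxicity = 100 × [1 − (X/R1)] versus control absorbance; IC50 by nonlinear regression. Values are means of at least two independent experiments, three determinations each.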

PA-1 = test: Cytotoxicity against human PA1 cells after 72 hrs by MTT assay; format: functional, cell-based; details: for pIC50: read-out: IC50; procedure, shortened: as §1
A549 = test: Cytotoxicity against human […] cells after 72 hrs by MTT assay; format: functional, cell-based; details: for pIC50: read-out: IC50; procedure, shortened: as §1
KB = test: Cytotoxicity against human KB cells after 72 hrs by MTT assay; format: functional, cell-based; procedure, shortened: as §1
MIA PaCa-2 = test: Cytotoxicity against human MIAPaCa2 cells after 72 hrs by MTT assay; format: functional, cell-based; details: for pIC50: read-out: IC50; procedure, shortened: as §1
[1] = Cytotoxicity against mouse NIH/3T3 cells after 72 hrs by MTT assay; format: cell-based, NIH3T3; details: for pIC50: read-out: IC50; procedure, shortened: as §1
K562 = test: Cytotoxicity against human K562 cells after 72 hrs by MTT assay; format: functional, cell-based; details: for pIC50: read-out: IC50; procedure, shortened: as §1
SW-620 = test: Cytotoxicity against human SW620 cells after 72 hrs by MTT assay; format: functional, cell-based; details: for pIC50: read-out: IC50; procedure, shortened: as §1
MCF7 = test: Cytotoxicity against human MCF7 cells after 72 hrs by MTT assay; format: functional, cell-based; details: for pIC50: read-out: IC50; procedure, shortened: as §1

| Compound | IC50 (DU-145; du-145) | IC50 (PA-1; pa-1) | pIC50 (KB; Homo sapiens, KB, 72 h) | IC50 (SW-620; sw-620) | IC50 (MCF7; mcf7) | pIC50 (DU-145; Homo sapiens, DU-145, 72 h) | pIC50 (PA-1; Homo sapiens, PA-1, 72 h) | pIC50 ([1]; Mus musculus, NIH3T3, 72 h) | pIC50 (MCF7; Homo sapiens, MCF7, 72 h) | pIC50 (MIA PaCa-2; Homo sapiens, MIA PaCa-2, 72 h) | pIC50 (K562; Homo sapiens, K562, 72 h) | pIC50 (SW-620; Homo sapiens, SW-620, 72 h) | further results |
| --- | --- | --- | --- | --- | --- | --- | --- | --- | --- | --- | --- | --- | --- |
| CCCNc1nc(NCCC)nc(N2[C@@H](c3ccc(C)cc3)c3[nH]c4ccccc4c3C[C@@H]2C(=O)OC)n1 (racemic) | Not Active | Not Active | 6.18 | Not Active | Not Active |  |  |  |  |  |  |  | IC50 (A549; a549): Not Active; IC50 (MIA PaCa-2; mia paca-2): Not Active; IC50 ([1]; nih3t3): Not Active; IC50 (K562; k562): Not Active |
| COC(=O)[C@@H]1Cc2c([nH]c3ccccc23)[C@H](c2cc(OC)c(OC)c(OC)c2)N1c1nc(N2CCN(C)CC2)nc(N2CCN(C)CC2)n1 (racemic) |  |  | 4.75 |  |  | 5.28 | 5.27 | 5.17 | 5.22 |  |  |  |  |
| COC(=O)[C@@H]1Cc2c([nH]c3ccccc23)[C@H](c2ccc(OC)cc2)N1c1nc(N2CCN(C)CC2)nc(N2CCN(C)CC2)n1 |  |  |  |  |  |  |  |  |  |  |  |  | pIC50 (DU-145; du-145): 4.99; pIC50 (PA-1; pa-1): 5.56; pIC50 (A549; a549): 5.50; pIC50 (KB; kb): 5.12; pIC50 (MIA PaCa-2; mia paca-2): 5.44; pIC50 ([1]; nih3t3): 5.79; pIC50 (K562; k562): 5.32; pIC50 (SW-620; sw-620): 5.92; pIC50 (MCF7; mcf7): 5.05 |
| CCCNc1nc(NCCC)nc(N2[C@@H](c3ccc(OC)cc3)c3[nH]c4ccccc4c3C[C@@H]2C(=O)OC)n1 (racemic) | Not Active | Not Active | 6.91 | Not Active | Not Active |  |  |  |  |  |  |  | IC50 (A549; a549): Not Active; IC50 (MIA PaCa-2; mia paca-2): Not Active; IC50 ([1]; nih3t3): Not Active; IC50 (K562; k562): Not Active |
| COC(=O)[C@@H]1Cc2c([nH]c3ccccc23)[C@@H](c2ccc(C)cc2)N1c1nc(N2CCN(C)CC2)nc(N2CCN(C)CC2)n1 (racemic) | Not Active | Not Active | 6.98 | Not Active | Not Active |  |  |  |  |  |  |  | IC50 (A549; a549): Not Active; IC50 (MIA PaCa-2; mia paca-2): Not Active; IC50 ([1]; nih3t3): Not Active; IC50 (K562; k562): Not Active |
| COC(=O)[C@H]1Cc2c([nH]c3ccccc23)[C@@H](c2ccc(OC)cc2)N1c1nc(N2CCN(C)CC2)nc(N2CCN(C)CC2)n1 |  |  | 5.74 |  |  | 5.61 | 5.48 | 5.28 | 4.91 | 5.28 | 5.35 | 5.49 | pIC50 (A549; Homo sapiens, A549, 72 h): 4.94 |
| CCCN1CCN(c2nc(N3CCN(CCC)CC3)nc(N3[C@H](c4ccc(OC)cc4)c4[nH]c5ccccc5c4C[C@H]3C(=O)OC)n2)CC1 |  | Not Active | 5.45 | Not Active |  | 5.15 |  | 5.65 | 5.68 |  |  |  | pIC50 (A549; Homo sapiens, A549, 72 h): 5.78 |
| COC(=O)[C@H]1Cc2c([nH]c3ccccc23)[C@H](c2ccc(Cl)cc2)N1c1nc(N2CCN(C)CC2)nc(N2CCN(C)CC2)n1 (racemic) | Not Active |  | 5.70 |  | Not Active |  | 5.19 | 5.65 |  | 5.15 | 5.30 | 5.56 |  |
| COC(=O)[C@H]1Cc2c([nH]c3ccccc23)[C@H](c2ccccc2)N1c1nc(N2CCN(C)CC2)nc(N2CCN(C)CC2)n1 |  |  | 5.70 |  |  | 5.55 | 5.71 | 5.22 | 5.21 | 5.21 | 5.27 | 5.55 |  |
| COC(=O)[C@H]1Cc2c([nH]c3ccccc23)[C@H](c2ccc(OC)cc2)N1c1nc(N2CCN(C)CC2)nc(N2CCN(C)CC2)n1 |  |  | 6.00 |  |  | 5.59 | 5.69 | 5.50 | 4.96 | 5.21 | 5.22 | 5.67 |  |
| CCN1CCN(c2nc(N3CCN(CC)CC3)nc(N3[C@H](c4ccc(OC)cc4)c4[nH]c5ccccc5c4C[C@H]3C(=O)OC)n2)CC1 |  | Not Active | 5.91 | Not Active |  | 5.78 |  | 5.73 | 5.87 |  |  |  | pIC50 (A549; Homo sapiens, A549, 72 h): 5.79 |
